{
  "source": "paper PMC2965777",
  "about": "(Biochemistry, 2010)",
  "key": {"[1]": {"test": "Size exclusion chromatography, apparent molecular weight", "assay_type": "physicochemical", "settings": "Superdex Peptide 10/300; 10 mM sodium phosphate, 10 mM NaCl, pH 7.40; 0.5 mL/min; 100 μM YAQ12A, 170 μM 5QMe2; 230 nm"}, "YAQ12A [2]": {"system": "YAQ12A", "test": "Sedimentation assay of YAQ12A aggregation", "assay_type": "biochemical", "outline": "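Disaggregated peptide was diluted to 100 µM in 10 mM sodium phosphate, pH 7.40, and held at 37 °C without agitation, with or without inhibitor added as lyophilized aliquots. After 98,000 × g for 1 h at 22 °C, 100 µL of the top third went onto analytical C18 RP-HPLC (A220, isocratic water:acetonitrile:TFA 87.5:12.5:0.1). Monomer was quantified from peak area against a standard curve; mean ± S.D. of three replicates.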"}, "[3]": {"test": "Sedimentation equilibrium analytical ultracentrifugation of 5QMe2 alone", "assay_type": "physicochemical", "outline": "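Equilibrium sedimentation of inhibitor alone at 100 µM, 500 µM and 1 mM in 10 mM sodium phosphate, pH 7.40, at 20 °C, in six-sector cells with hourly scans. Rotor speed ran 3000 rpm (1 scan), 36,000 (16), 48,000 (13) and 60,000 rpm (19). A280 was used (A230 for 100 µM). Molecular weight came from global analysis of the three concentrations at each speed.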"}, "YAQ12A [4]": {"system": "YAQ12A", "test": "Electron microscopy of YAQ12A fibrillation products", "assay_type": "biochemical", "settings": "100 μM YAQ12A with 500 μM 5QMe2, 40 h, 37 °C", "outline": "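Aggregation products imaged by electron microscopy after incubating monomeric peptide in 10 mM sodium phosphate, pH 7.40, for 40 h at 37 °C, with or without inhibitor. Micrographs were recorded at 15,000 or 39,000× magnification, plus 1.4× from the CCD camera.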"}},
  "data": [
    {"substance": "Anth-K-Q-Q(Me2)-Q-Q(Me2)-Q-CONH2 [5QMe2]", "values": [
      {"measurement": "MW^app by size exclusion chromatography", "setting": "[1]", "value": "~ 1176.0"},
      {"measurement": "time after which more rapid loss of soluble YAQ12A follows the lag period", "setting": "YAQ12A [2]; 100 μM YAQ12A with 100 μM 5QMe2, time course, 37 °C", "value": "~ 70 h"},
      {"measurement": "aggregation of YAQ12A over the time course", "setting": "YAQ12A [2]; 100 μM YAQ12A with 1 mM 5QMe2, time course to 110 h, 37 °C", "value": "no aggregation was observed for the entire time period"},
      {"measurement": "reversal of YAQ12A aggregation", "setting": "YAQ12A [2]; 1 mM 5QMe2 added to 100 μM YAQ12A after 10 or 20 h of aggregation", "value": "did not reverse aggregation"},
      {"measurement": "association state of the inhibitor alone", "setting": "[3]; 100, 500 and 1000 μM, three rotor speeds", "value": "monomeric"},
      {"measurement": "molecular weight of 5QMe2 alone, three concentrations analysed globally", "setting": "[3]; rotor speed 36,000 rpm", "value": 988.5},
      {"measurement": "molecular weight of 5QMe2 alone, three concentrations analysed globally", "setting": "[3]; rotor speed 48,000 rpm", "value": 1000.0},
      {"measurement": "molecular weight of 5QMe2 alone, three concentrations analysed globally", "setting": "[3]; rotor speed 60,000 rpm", "value": 980.1},
      {"measurement": "fibril formation of YAQ12A by electron microscopy", "setting": "YAQ12A [4]", "value": "abrogates fibril formation"}
    ]}
  ]
}
